# The source made the active and inactive calls. The rule behind the calls is not given here.
# Key:
# HT-29 [1] = test: Antiproliferative activity against human HT29 cells at 2 uM after 96 hrs; format: functional, cell-based
# Method in brief: (§1)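 Cytostatic growth-inhibition assay: cells were exposed to compound for 96 h. The IC50 is the concentration giving 50% inhibition of cell growth. Compounds were dissolved in DMSO, and the top concentration was capped by the final DMSO level in the mixture. Compounds showing no inhibition up to the highest concentration tested were scored not active.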
# DU-145 [2] = test: Antiproliferative activity against human DU145 cells at 2 uM after 96 hrs; format: functional, cell-based; method in brief: as §1
# [3] = Antiproliferative activity against human MIA PaCa cells after 96 hrs; format: functional, cell-based; method in brief: as §1
# DU-145 [4] = test: Antiproliferative activity against human DU145 cells after 96 hrs; format: functional, cell-based; conditions: DU-145, 96 h; method in brief: as §1
# PaCa = test: Antiproliferative activity against human MIA PaCa cells at 2 uM after 96 hrs; format: functional, cell-based; method in brief: as §1
# HT-29 [5] = test: Antiproliferative activity against human HT29 cells after 96 hrs; format: functional, cell-based; conditions: HT-29, 96 h; method in brief: as §1
# KB = test: Cytotoxicity against human KB cells; format: functional; conditions: read-out: ED50 (the source's name)
# P388 = test: Cytotoxicity against mouse P388 cells; format: functional; conditions: read-out: ED50 (the source's name)
SMILES,Activity (HT-29 [1]),Activity (DU-145 [2]),IC50 [3] [nM],IC50 (DU-145 [4]) [nM],Activity (PaCa),IC50 (HT-29 [5]) [nM],EC50 (KB) [µg/mL],EC50 (P388) [µg/mL]
CCc1c2c(nc3cc4c(cc13)OCCO4)-c1cc3c(C(=O)OC)cccc3c(=O)n1C2,inactive,inactive,1400,,,,,
CCc1c2c(nc3ccc(OC)cc13)-c1cc3c(CO)cccc3c(=O)n1C2,inactive,,810,1810,,,,
CCc1c2c(nc3ccc(Cl)cc13)-c1cc3c(CO)cccc3c(=O)n1C2,inactive,,810,1690,,,,
CCc1c2c(nc3ccc(OC)cc13)-c1cc3c(C(=O)OC)cccc3c(=O)n1C2,inactive,inactive,,,inactive,,,
COC(=O)c1cccc2c(=O)n3c(cc12)-c1nc2ccccc2cc1C3,inactive,inactive,1010,,,,,
COC(=O)c1cccc2c(=O)n3c(cc12)-c1nc2ccc(OC)cc2c(C)c1C3,inactive,inactive,1990,,,,,
CCc1c2c(nc3ccc(O)cc13)-c1cc3c(c(=O)n1C2)COC(=O)[C@]3(O)CC [7-ETHYL-10-HYDROXYCAMPTOTHECIN],,,6,4,,12,,
O=c1c2cccc(CO)c2cc2n1Cc1cc3cc(Cl)ccc3nc1-2,inactive,inactive,1700,,,,,
CCc1c2c(nc3ccc(Cl)cc13)-c1cc3c(C(=O)OC)cccc3c(=O)n1C2,inactive,inactive,1500,,,,,
CCc1c2c(nc3ccc(C)cc13)-c1cc3c(CO)cccc3c(=O)n1C2,inactive,inactive,1140,,,,,
COC(=O)c1cccc2c(=O)n3c(cc12)-c1nc2ccc(C)cc2c(CCl)c1C3,inactive,inactive,1350,,,,,
O=c1c2cccc(CO)c2cc2n1Cc1cc3ccccc3nc1-2,inactive,inactive,1010,,,,0.61,1.32
CCc1c2c(nc3ccc(C)cc13)-c1cc3c(C(=O)OC)cccc3c(=O)n1C2,inactive,inactive,1810,,,,,
